Test results published in article PMC8717467 (Chemical biology & drug design, 2020).
One block for each molecule: values may come before it. Bridge positions count the residues as written; N and C are the ends. Peptide text beside a SMILES is read from it.

Assays:
[1] = tested on: adhesion between CD2 protein-expressing T cells and CD58 protein overexpressing Caco-2 cells; settings: read-out: IC50 in cell adhesion assay, Jurkat/T cells and epithelial cells such as Caco-2 and OVCAR-3, ref A. Gokhale et al., 2011, 2013, A. S. Gokhale et al., 2015; cited from earlier work
[2] = tested on: lymph node cells from type II collagen-immunized HLA-DQ8 mice; settings: ref A. Gokhale et al., 2013; A. S. Gokhale et al., 2015; cited from earlier work
[3] = tested on: T cell proliferation of lymph node cells from peptide-immunized DQ8 mice; test: Immunogenicity studies; type: in vivo; settings: LNC T-cell proliferation 10 days after immunization
In short: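 HLA-DQ8 mice were immunized with 200 μL of test peptide at 50 μg/mL. Ten days later, lymph nodes were harvested and made into single-cell suspensions. The lymph node cells were challenged in vitro with a range of peptide concentrations to measure T-cell proliferation. ConA (1 μg/mL) served as positive control. Results are stimulation index versus peptide concentration; an index above 2 counted as positive.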

[4] = target: T1, adhesion between Jurkat cells (CD2) and OVCAR-3 cells (CD58) (Homo sapiens, UniProt P19256); settings: read-out: IC50, Jurkat cell-OVCAR-3 cell adhesion assay
T1 sequence (P19256 29-250): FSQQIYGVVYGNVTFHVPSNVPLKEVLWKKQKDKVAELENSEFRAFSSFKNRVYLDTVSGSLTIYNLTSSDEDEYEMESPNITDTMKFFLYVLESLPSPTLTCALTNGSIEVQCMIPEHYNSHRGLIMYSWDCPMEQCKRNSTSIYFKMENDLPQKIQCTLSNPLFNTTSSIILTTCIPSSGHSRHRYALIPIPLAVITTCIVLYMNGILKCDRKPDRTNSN
T1 sequence (P06729 25-351 partner): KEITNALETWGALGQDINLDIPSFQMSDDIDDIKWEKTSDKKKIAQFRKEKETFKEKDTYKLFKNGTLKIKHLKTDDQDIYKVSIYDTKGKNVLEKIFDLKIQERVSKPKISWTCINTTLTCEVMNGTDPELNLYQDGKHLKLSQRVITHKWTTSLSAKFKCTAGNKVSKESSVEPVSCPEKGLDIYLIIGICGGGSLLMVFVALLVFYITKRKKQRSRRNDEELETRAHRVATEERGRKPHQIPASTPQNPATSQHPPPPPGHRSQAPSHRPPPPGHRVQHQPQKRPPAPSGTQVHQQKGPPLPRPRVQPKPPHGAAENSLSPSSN

[5] = Chemical stability in buffers of different pH; type: physicochemical; settings: pH 1.5, 7.4 and 9.6 buffers, 30 days, HPLC, zero time peak area = 100%
[6] = Thermal stability; type: physicochemical
In short: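 CD spectra of the peptide in water were recorded from 25 to 85 °C in 5 °C steps, 4 scans per temperature, 185–320 nm. Samples from 25, 55 and 85 °C were checked by mass spectrometry. Separately, peptide was incubated 30 min at 25, 55 or 85 °C, then run on C-18 HPLC and reported as relative peak area from triplicate experiments.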

[7] = target: T2, adhesion between Jurkat cells (CD2 protein) and HFLS-RA cells (CD58 protein) (Homo sapiens, UniProt P19256); settings: read-out: IC50, Jurkat cell - HFLS-RA cell adhesion assay
T2 sequence (P19256 29-250): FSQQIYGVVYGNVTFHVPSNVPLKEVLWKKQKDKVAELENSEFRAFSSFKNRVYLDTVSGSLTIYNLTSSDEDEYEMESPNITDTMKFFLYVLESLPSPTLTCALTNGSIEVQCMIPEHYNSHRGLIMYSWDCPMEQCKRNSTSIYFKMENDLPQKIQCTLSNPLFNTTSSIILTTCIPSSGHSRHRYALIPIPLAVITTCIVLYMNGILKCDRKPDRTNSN
T2 sequence (P06729 25-351 partner): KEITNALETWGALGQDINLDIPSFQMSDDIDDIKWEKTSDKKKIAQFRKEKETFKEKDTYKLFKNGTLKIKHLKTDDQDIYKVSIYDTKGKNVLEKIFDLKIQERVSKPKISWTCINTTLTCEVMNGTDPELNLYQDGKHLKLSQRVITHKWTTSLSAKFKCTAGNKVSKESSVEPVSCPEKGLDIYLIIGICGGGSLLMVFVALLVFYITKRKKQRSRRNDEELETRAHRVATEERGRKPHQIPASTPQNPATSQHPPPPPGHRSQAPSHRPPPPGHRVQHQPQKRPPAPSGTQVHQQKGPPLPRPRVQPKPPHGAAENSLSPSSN

[8] = target: T3, CD58 adhesion domain (Homo sapiens, UniProt P19256); test: SPR
T3 chain: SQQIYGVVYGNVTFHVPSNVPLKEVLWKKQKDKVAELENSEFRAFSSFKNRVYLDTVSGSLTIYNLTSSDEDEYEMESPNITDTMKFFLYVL

Molecule: CC[C@H](C)[C@@H]1NC(=O)[C@H](CC(=O)O)NC(=O)[C@H](CC(=O)O)NC(=O)[C@@H]2CCCN2C(=O)[C@H]2CCCN2C(=O)[C@H](CC(=O)O)NC(=O)[C@H](Cc2ccc(O)cc2)NC(=O)[C@H]([C@@H](C)CC)NC(=O)[C@H](CO)NC(=O)[C@H](CCCCN)NC1=O [Peptide 6]
IC50 [1]: 6.9 nM
T cell immune response in cells derived from transgenic mice that develop arthritis [2]: suppress the T cell immune response

Molecule: C[C@@H]1NC(=O)[C@@H]2CSSC[C@H](NC(=O)[C@H](CC(=O)O)NC(=O)[C@H](CC(=O)O)NC(=O)CNC(=O)[C@H](CC(=O)O)NC(=O)[C@H](Cc3ccc(O)cc3)NC1=O)C(=O)N[C@@H](CCCCN)C(=O)N[C@@H](CO)C(=O)N[C@@H](C)C(=O)N1CCC[C@H]1C(=O)N1CCC[C@H]1C(=O)N[C@@H](CO)C(=O)N2 [SFTI-a1] (cyclo(APPSCAYDGDDCKS); disulfide 5-12)
Immunogenicity [3]: not immunogenic
IC50 [4]: 23.3 ± 4.62 nM
Chemical stability: degradation in buffers [5]: not degraded significantly
Thermal stability: change of CD spectra with temperature ([6]; in water, 25 to 85 °C in 5 °C steps, CD): not significantly changed
Thermal stability: change in HPLC peak area ([6]; incubated at 55 and 85 °C for 30 min, HPLC C-18, triplicate experiments): no significant change in HPLC peak area
Thermal stability: mass spectrometric analysis ([6]; samples incubated at different temperatures (25, 55, 85 °C) in solution): no change in its mass
IC50 [7]: 37.2 ± 1.02 nM

Kd [8]: 320 nM
B1: SFTI-a1 (peptide)
chain: cyclo(CKSAPPSCAYDGDD)
modifications: disulfide 1-8
SMILES: C[C@@H]1NC(=O)[C@@H]2CSSC[C@H](NC(=O)[C@H](CC(=O)O)NC(=O)[C@H](CC(=O)O)NC(=O)CNC(=O)[C@H](CC(=O)O)NC(=O)[C@H](Cc3ccc(O)cc3)NC1=O)C(=O)N[C@@H](CCCCN)C(=O)N[C@@H](CO)C(=O)N[C@@H](C)C(=O)N1CCC[C@H]1C(=O)N1CCC[C@H]1C(=O)N[C@@H](CO)C(=O)N2
